Shown are actives, neighbours in structure and some others; about 3.5% of the full set was active somewhere.
MrgX1 antagonist: antagonists of human MrgX1 receptor, primary screen, HEK293 cells, Fluo-4 calcium flux; B-score at 10 µM; BAM8-22 antagonism; stronger effect = lower value; 1.3% of 310,000 active; AID 588676, 2011;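 active means calcium-response B-score plate-corrected more than 3 library SD below zero, starting fluorescence within 5 deviations, no agonist response on first addition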;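 further: peak minus trough fluorescence over baseline after final BAM8-22 challenge near maximal dose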
Target sequence (Q96LB2 whole entry, looked up): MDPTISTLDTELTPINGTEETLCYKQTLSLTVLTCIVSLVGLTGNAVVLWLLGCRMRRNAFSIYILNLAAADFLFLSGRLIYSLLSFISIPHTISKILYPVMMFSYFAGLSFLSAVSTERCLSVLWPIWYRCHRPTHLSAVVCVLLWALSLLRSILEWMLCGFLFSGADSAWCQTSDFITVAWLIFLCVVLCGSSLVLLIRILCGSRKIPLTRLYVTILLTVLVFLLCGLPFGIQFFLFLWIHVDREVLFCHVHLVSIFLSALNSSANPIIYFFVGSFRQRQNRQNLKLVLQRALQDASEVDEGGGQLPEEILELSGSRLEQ
RGS4 inh: RGS4 inhibitors, primary screen, cell-based, HEK293 M3R inducible RGS4, calcium flux; B-score at 10 µM; 0.45% of 310,000 active; Fluo-4 calcium flux; stronger effect = higher value; triggered by carbachol at its EC20; AID 463165, 2010; Regulator of G-protein signaling 4 (Homo sapiens), P49798;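 active means B-score, a plate-corrected calcium signal, over three deviations above library mean, with baseline fluorescence within five deviations of library mean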;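 further: RGS4 expression induced by doxycycline in cells with stable M3 receptor; B-score is computed from the integrated fluorescence ratio over baseline after carbachol; higher B-score means a larger calcium signal and so more RGS4 inhibition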
Target sequence (P49798 whole entry, looked up): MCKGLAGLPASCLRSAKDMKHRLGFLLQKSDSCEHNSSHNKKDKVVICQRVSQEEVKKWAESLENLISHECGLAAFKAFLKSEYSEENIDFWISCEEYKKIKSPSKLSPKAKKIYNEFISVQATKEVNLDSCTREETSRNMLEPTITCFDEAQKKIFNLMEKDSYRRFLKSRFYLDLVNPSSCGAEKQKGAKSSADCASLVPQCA
RGS4 act: RGS4 potentiators or activators, primary screen, cell-based, HEK293 M3R inducible RGS4, calcium flux. carbachol calcium flux Fluo4; stronger effect = lower value. B-score at 10 µM. 0.92% of 310,000 active;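 active means B-score of the integrated calcium signal more than 4 SD below the library mean, with starting fluorescence not abnormally high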;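 further: negative B-score means reduced calcium response which marks RGS4 activation or potentiation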
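Assay system: Inducible-RGS4 HEK293 cells carrying M3 receptor | Schedule: Compound preincubation 20 min at room temperature before agonist | Signal: Kinetic calcium fluorescence imaging with Fluo4-AM dye, 2 µM | Read-out basis: B score from integrated fluorescence ratio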
MrgX1 allo act: positive allosteric modulators of MrgX1, primary screen, HEK293 cells, Fluo-4 calcium flux | Mas-related G-protein coupled receptor member X1 (Homo sapiens), Q96LB2 | FDSS; stronger effect = higher value | B-score at 10 µM | 0.63% of 310,000 active;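 active means plate-corrected calcium response at least 3 library SD above typical, normal starting fluorescence, not activating the receptor alone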;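 further: compound read alongside a low EC10 to EC30 dose of BAM8-22 agonist; peak minus trough fluorescence over baseline measured at the second addition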
MrgX1 agonist: agonists of human MrgX1 receptor, primary screen, HEK293 cells, Fluo-4 calcium flux; AID 588627, 2011; B-score at 10 µM; Mas-related G-protein coupled receptor member X1 (Homo sapiens), Q96LB2; 0.44% of 310,000 active; Fluo-4 calcium fluorescence, agonist mode; stronger effect = higher value;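 active means calcium response B-score plate-corrected fluorescence ratio at least 3 library SD, with starting fluorescence B-score inside 5 SD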
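Material: HEK293 cells stably expressing human MrgX1 receptor | Quantity: 15,000 cells per well | Times: Cells plated overnight, dye loaded 0.5 h 37 °C, 0.5 h room temperature | Measured by: Kinetic Fluo-4 NW fluorescence of intracellular calcium | Control set: Positive and negative controls per plate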
The depositor's hits bear a star; ! = repeats disagree.

`C=C(C=O)CC1CC(O)[C@]2(C)OC3CC4OC5C[C@]6(C)O[C@]7(C)CCC8OC9C[C@]%10(C)OC%11C(C)=CC(=O)OC%11CC%10OC9C[C@@H](C)C8OC7CC6O[C@]5(C)CC5OC5C4OC3CC2O1` (stereo partly drawn) gave MrgX1 antagonist -5.41*, RGS4 inh inactive, RGS4 act inactive, MrgX1 allo act inactive and MrgX1 agonist inactive.
For OC(CNCCc1c[nH]c2ccccc12)c1ccccc1 (stereo not drawn) the results were MrgX1 antagonist inactive, RGS4 inh inactive, RGS4 act inactive, MrgX1 allo act inactive and MrgX1 agonist inactive.
`O=C1NC(=O)C(=Cc2ccc(Oc3ccc([N+](=O)[O-])cc3)cc2)C(=O)N1` gave MrgX1 antagonist inactive, RGS4 inh inactive, RGS4 act inactive, MrgX1 allo act 7.02* and MrgX1 agonist inactive.
Screening O=P(Nc1cccnc1)(Oc1ccccc1Cl)Oc1ccccc1Cl returned MrgX1 antagonist inactive, RGS4 inh inactive, RGS4 act -8.41*, MrgX1 allo act inactive and MrgX1 agonist inactive.
For CCOc1cc2c(cc1OCC)-n1cccc1C(c1cc(C)c(OC)cc1C)NC2 (stereo not drawn) the results were MrgX1 antagonist -4.93*, RGS4 inh inactive, RGS4 act inactive, MrgX1 allo act inactive and MrgX1 agonist inactive.
CN1CC(C(=O)c2cccs2)C(c2ccc(Cl)cc2)C1 (stereo not drawn) was read as MrgX1 antagonist inactive, RGS4 inh inactive, RGS4 act inactive, MrgX1 allo act inactive and MrgX1 agonist inactive.
`CCC1C(C#N)=C(N)Oc2c1c(=O)oc1ccccc21` (stereo not drawn) gave MrgX1 antagonist inactive, RGS4 inh inactive, RGS4 act inactive, MrgX1 allo act inactive and MrgX1 agonist inactive.
COc1ccc(-c2cc(=NCCC(=O)O)c3cc(C)ccc3o2)cc1 was read as RGS4 inh inactive and RGS4 act inactive.
Screening Cc1cc(OC(=O)c2cccs2)c2c3c(c(=O)oc2c1)CCCC3 returned MrgX1 antagonist inactive, RGS4 inh inactive, RGS4 act -7.34*, MrgX1 allo act inactive and MrgX1 agonist inactive.
CCOc1ccc(-c2cc(C)[n+](CCO)c(-c3ccc(OCC)cc3)c2)cc1 was read as MrgX1 antagonist inactive, RGS4 inh inactive, RGS4 act inactive, MrgX1 allo act inactive and MrgX1 agonist inactive.
Screening CN1CCN(Cc2ccccc2Sc2ccccc2)CC1 returned MrgX1 antagonist inactive, RGS4 inh inactive, RGS4 act -8.16*, MrgX1 allo act inactive and MrgX1 agonist inactive.
For Cn1cc(/C=C2\C(=O)NC(=O)N(c3ccccc3)C2=O)c2ccccc21 the results were MrgX1 antagonist inactive, RGS4 inh inactive, RGS4 act -7.82*, MrgX1 allo act inactive and MrgX1 agonist inactive.
For O=[N+]([O-])c1ccc(N2CCCC2)c2ccncc12 the results were MrgX1 antagonist -5.13*, RGS4 inh inactive, RGS4 act inactive, MrgX1 allo act inactive and MrgX1 agonist inactive.
`COc1ccc(Cn2c(O)c(/C=N/NC(=O)c3ccncc3)c(=O)[nH]c2=O)cc1` gave MrgX1 antagonist inactive, RGS4 inh inactive, RGS4 act inactive, MrgX1 allo act inactive and MrgX1 agonist inactive.
Screening CCN(CC)c1ccc(CNCCc2ccccc2F)cc1 returned MrgX1 antagonist inactive, RGS4 inh inactive, RGS4 act -6.97*, MrgX1 allo act inactive and MrgX1 agonist inactive.
For CCOc1ccc(N=Cc2c(O)n(-c3cc(C)cc(C)c3)c(=O)[nH]c2=O)cc1 the results were MrgX1 antagonist inactive, RGS4 inh inactive, RGS4 act inactive, MrgX1 allo act inactive and MrgX1 agonist inactive.
`COc1cccc(C2(O)CCN(CC(=O)Nc3nc(C)cs3)CC2)c1` gave MrgX1 antagonist inactive, RGS4 inh inactive, RGS4 act inactive, MrgX1 allo act inactive and MrgX1 agonist inactive.
For Cc1nn(Cc2ccccc2)c(C)c1C(=O)NCc1ccccc1 the results were MrgX1 antagonist inactive, RGS4 inh inactive, RGS4 act inactive, MrgX1 allo act inactive and MrgX1 agonist inactive.
For COc1ccc(-n2c(O)c(C=NCCN(C)C)c(=O)[nH]c2=O)cc1 the results were MrgX1 antagonist inactive, RGS4 inh inactive, RGS4 act inactive, MrgX1 allo act inactive and MrgX1 agonist inactive.
C[N+]12CCC(CC1)C(C(O)(c1ccccc1)c1cccs1)C2 (stereo not drawn) was read as MrgX1 antagonist inactive, RGS4 inh inactive, RGS4 act -7.73*, MrgX1 allo act inactive and MrgX1 agonist inactive.
CC1CN(C(=O)CCC(=O)N2CCC3(CC2)OCCO3)c2cc(Cl)ccc2O1 (stereo not drawn) was read as MrgX1 antagonist inactive, RGS4 inh inactive, RGS4 act inactive, MrgX1 allo act inactive and MrgX1 agonist inactive.
`O=c1[nH]c(O)c(/C=C2/C=CC(c3cc(Cl)ccc3Cl)=N2)c(=O)[nH]1` gave MrgX1 antagonist -7*, RGS4 inh inactive, RGS4 act inactive, MrgX1 allo act inactive and MrgX1 agonist inactive.
Screening CCc1ccccc1NC(=O)CNC1CCCCC1 returned MrgX1 antagonist inactive, RGS4 inh inactive, RGS4 act inactive, MrgX1 allo act inactive and MrgX1 agonist inactive.
For CC(C)c1ccc(NC(=O)N2C[C@H]3C[C@@H](C2)c2cccc(=O)n2C3)cc1 the results were MrgX1 antagonist inactive, RGS4 inh inactive, RGS4 act inactive, MrgX1 allo act inactive and MrgX1 agonist inactive.
Screening COc1ccc(CC(C)NCCC(c2ccccc2)c2ccccc2)cc1 (stereo not drawn) returned MrgX1 antagonist inactive, RGS4 inh inactive, RGS4 act -7.43*, MrgX1 allo act inactive and MrgX1 agonist inactive.
`CSc1ccc(CN2CCN(Cc3ccccc3Cl)CC2)cc1` gave MrgX1 antagonist inactive, RGS4 inh inactive, RGS4 act inactive, MrgX1 allo act inactive and MrgX1 agonist inactive.

Screens (PubChem)
